Measurements as given in ChEMBL document CHEMBL1153269, “Design and synthesis of new hydroxyethylamines as inhibitors of D-alanyl-D-lactate ligase (VanA) and D-alanyl-D-alanine ligase (DdlB)” (Bioorg Med Chem Lett, 2009).
Active and inactive are the calls of the source. No cut-off for these calls is given here.

Columns and labels:
[1] = tested on: Escherichia coli; test: Inhibition of Escherichia coli […] at 500 uM by pyruvate kinase/lactate dehydrogenase coupled assay
[2] = target: T1, Vancomycin/teicoplanin A-type resistance protein VanA (Enterococcus faecium) (UniProt P25051); test: Inhibition of Enterococcus faecium VanA at 500 uM by pyruvate kinase/lactate dehydrogenase coupled assay
T1 sequence (whole entry): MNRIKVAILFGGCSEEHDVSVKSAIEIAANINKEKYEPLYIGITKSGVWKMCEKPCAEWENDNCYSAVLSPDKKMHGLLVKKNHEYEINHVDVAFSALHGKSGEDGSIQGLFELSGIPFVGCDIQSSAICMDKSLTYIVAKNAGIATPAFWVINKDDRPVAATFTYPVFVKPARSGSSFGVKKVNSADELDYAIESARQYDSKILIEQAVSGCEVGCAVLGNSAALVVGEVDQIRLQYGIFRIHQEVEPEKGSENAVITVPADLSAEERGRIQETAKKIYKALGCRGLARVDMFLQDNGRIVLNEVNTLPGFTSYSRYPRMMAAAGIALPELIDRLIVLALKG
Outline: (§1)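 VanA measured by NADH depletion at 340 nm via PK/LDH coupling, 37 °C. Buffer 100 mM Hepes pH 7.5, 10 mM MgCl2, 10 mM KCl, 10% (v/v) DMSO ± compound; 2 mM PEP, 0.2 mM ATP, PK, LDH, NADH; substrates 8 mM D-Ala and 1.78 mM D-Lac; started by adding VanA.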

[3] = target: T2, Vancomycin/teicoplanin A-type resistance protein VanA (Enterococcus faecium, UniProt P25051); test: Inhibition of Enterococcus faecium VanA by pyruvate kinase/lactate dehydrogenase coupled assay; outline: as §1
T2 sequence (P25051 whole entry): T1 sequence (whole entry)

[4] = Inhibition of Escherichia coli […] by pyruvate kinase/lactate dehydrogenase coupled assay
[5] = tested on: Escherichia coli; test: Inhibition of Escherichia coli […] at 10 mM by pyruvate kinase/lactate dehydrogenase coupled assay
[6] = target: T1, Vancomycin/teicoplanin A-type resistance protein VanA (Enterococcus faecium); test: Inhibition of Enterococcus faecium VanA at 10 mM by pyruvate kinase/lactate dehydrogenase coupled assay; outline: as §1

O=P(O)(O)OC(CNS(=O)(=O)c1ccc(F)cc1)CN1CCOCC1 (stereo unspecified)
inhibition [1]: 77%
inhibition [2]: 75%
IC50 [3]: 290 µM
IC50 [4]: 136 µM

COc1ccc(S(=O)(=O)NCC(O)CN2CCOCC2)cc1 (stereo unspecified)
Activity [5]: inactive
Activity [6]: inactive

O=S(=O)(NCC(O)CN1CCOCC1)c1ccc(F)cc1 (stereo unspecified)
Activity [5]: inactive
Activity [6]: inactive

COc1ccc(S(=O)(=O)NCC(CN2CCOCC2)OP(=O)(O)Oc2ccccc2)cc1 (stereo unspecified)
inhibition [1]: inactive
inhibition [2]: inactive

O=P(O)(Oc1ccccc1)OC(CNS(=O)(=O)c1ccc(F)cc1)CN1CCOCC1 (stereo unspecified)
inhibition [1]: inactive
inhibition [2]: 65%

COc1ccc(S(=O)(=O)NCC(CN2CCOCC2)OP(=O)(O)O)cc1 (stereo unspecified)
inhibition [1]: 83%
inhibition [2]: 83%
IC50 [3]: 224 µM
IC50 [4]: 110 µM
